Data: PMC7366207 (Journal of Antimicrobial Chemotherapy, 2020)
Values belong to the compound of their own block, whether it stands above or below them.

Columns and labels:
UGT1A9 = details: cited from earlier work
[1] = cited from earlier work
UGT1A1 = details: cited from earlier work
[2] = assay type: in vivo, human; details: oral 30 mg/day, steady state
[3] = assay type: in vivo, human; details: LATTE
In short: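 LATTE participants received oral drug 10, 30 or 60 mg once daily with two nucleoside analogues for 24 weeks, then with rilpivirine 25 mg daily to Week 72. Maximum on-treatment change from baseline in serum ALT and total bilirubin, regardless of dose, measured centrally as multiples of ULN. Linear regression on predicted UGT1A1/UGT1A9 activity, with covariates kept if P<0.05.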

[4] = Last oral lead-in cabotegravir trough; assay type: in vivo, human; details: for Low-versus-normal fold-change between mean cabotegravir trough concentrations: last oral trough on Day 1 (oral 30 mg); for Mean cabotegravir trough concentration: last oral trough on Day 1
In short: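 Human PK in LATTE-2 (4-weekly arm): daily oral 30 mg plus abacavir/lamivudine for 20 weeks. Day 1 trough taken 20–28 h after the last home oral dose. Plasma drug measured by validated LC-MS (LLOQ 25 ng/mL). Predicted UGT1A1 activity: normal with no *6/*28/*37 (*36 counted as wild type), reduced with one copy, low with two. Fold-change taken as the ratio of mean troughs.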

[5] = test system: uridine 5′-diphospho-glucuronosyltransferase (UGT); details: cited from earlier work
cytochrome P450 3A4 = details: cited from earlier work
[6] = oral dolutegravir 50 mg/day; same allele and activity definitions; cited from earlier work
[7] = fast versus normal predicted UGT1A9 activity
[8] = low versus normal predicted UGT1A1 activity
[9] = oral 10, 30 and 60 mg, fast versus normal predicted UGT1A9 activity
[10] = oral 10, 30 and 60 mg, low versus normal predicted UGT1A1 activity

Association of predicted UGT1A9 activity with exposure measures [2]: not significantly associated
Elevation in oral AUCtau associated with low predicted UGT1A1 activity [2]: 41%
Elevation in oral Cmax associated with low predicted UGT1A1 activity [2]: 28%
AUCtau, fold-change in exposure (fast versus normal) [2, 7]: 1.04 fold
Cmax, fold-change in exposure (fast versus normal) [2, 7]: 1.03 fold
Ctau, fold-change in exposure (fast versus normal) [2, 7]: 0.98 fold
AUCtau, fold-change in exposure (low versus normal) [2, 8]: 1.41 fold
Cmax, fold-change in exposure (low versus normal) [2, 8]: 1.28 fold
Ctau, fold-change in exposure (low versus normal) [2, 8]: 1.50 fold
Tbili change from BL, fold-change (fast versus normal) [3, 9]: 0.69 fold
Tbili maximum change from baseline, fold-change (low versus normal) [3, 10]: 2.45 fold
Low-versus-normal fold-change between mean cabotegravir trough concentrations ([4]; 4 weekly group): 1.57 fold
Mean cabotegravir trough concentration ([4]; 4 weekly group, low predicted UGT1A1 activity): 6.11 µg/mL
Mean cabotegravir trough concentration ([4]; 4 weekly group, normal predicted UGT1A1 activity): 3.88 µg/mL
Low-versus-normal fold-change between mean cabotegravir trough concentrations ([4]; 8 weekly arm): 1.19 fold
Mean cabotegravir trough concentration ([4]; 8 weekly arm, low predicted UGT1A1 activity): 5.10 µg/mL
Mean cabotegravir trough concentration ([4]; 8 weekly arm, normal predicted UGT1A1 activity): 4.28 µg/mL
Compound: C[C@H]1CO[C@@H]2Cn3cc(C(=O)NCc4ccc(F)cc4F)c(=O)c(O)c3C(=O)N12 [cabotegravir]
Metabolism by UGT1A9 (UGT1A9): minor contribution by UGT1A9
Aqueous solubility [1]: low aqueous solubility
Effect on UGT1A1 expression or activity (UGT1A1): does not functionally affect UGT1A1 expression or activity
Metabolism by UGT1A1 (UGT1A1): primarily metabolized by UGT1A1
ALT change from BL, fold-change (fast versus normal) [3, 9]: 1.68 fold
ALT maximum change from baseline, fold-change (low versus normal) [3, 10]: 0.68 fold
Association of predicted UGT1A1 activity with maximum change in ALT ([3]; oral any dose): no significant association
Participants with maximum on-treatment ALT elevation ≥3× ULN ([3]; among the 5 participants with Tbili increases of 1.5× ULN or greater): none
Inhibition or induction of UGT [5]: not an inhibitor or inducer

Compound: C[C@@H]1CCO[C@H]2Cn3cc(C(=O)NCc4ccc(F)cc4F)c(=O)c(O)c3C(=O)N12 [dolutegravir]
Contribution of cytochrome P450 3A4 to metabolism (cytochrome P450 3A4): ~30%
Increase in AUCtau associated with low UGT1A1 activity [6]: 46%
Increase in Cmax associated with low UGT1A1 activity [6]: 32%
